From ChEMBL document CHEMBL3826876, “Toward the Development of Specific G-Quadruplex Binders: Synthesis, Biophysical, and Biological Studies of New Hydrazone Derivatives” (J Med Chem, 2016)
The source made the active and inactive calls. The rule behind the calls is not given here.

What was measured:
[1] = Effect on preformed synthetic c-MYC parallel G-quadruplex DNA topology in tris buffer after 10 mins by circular dichroism titration method
[2] = Binding affinity to synthetic c-KIT2 G-quadruplex DNA assessed as increase in thermal stability in presence of 20 mM KCl buffer by circular dichroism spectroscopic analysis
Method in brief: (§1)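 CD melting in 5 mM potassium phosphate, 20 mM KCl, 10 µM folded G4, heated 20-100 °C at 1 °C/min; ligand:DNA ratios 1:1, 2:1 and 4:1 compared; Tm from curve fit.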

Homo sapiens = species: Homo sapiens; experiment: Binding affinity to human 5'-FAM/3'-TAMRA labeled telomere 21 G-quadruplex DNA assessed as increase in melting temperature by FRET assay
Method in brief: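 FRET melting screen in 60 mM potassium cacodylate pH 7.4, labelled probe 400 nM annealed at 85 °C for 10 min; ligands at various concentrations up to 20 µM, diluted from 10 mM DMSO stock via 10 mM HCl. Excitation 450-495 nm, emission 515-545 nm, 30-100 °C in 0.5 °C steps with 30 s hold; ΔTm by curve fitting, triplicate.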

[3] = Induction of G-quadruplex formation in synthetic unfolded telomere 23 DNA assessed as increase in molar ellipticity after 10 mins in absence of metal cation by circular dichroism titration method
Method in brief: (§2)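 CD titration without metal ions: unfolded oligonucleotide 12-15 µM in 50 mM Tris; ligand added in 0.5 equiv steps, spectrum recorded 10 min after each addition at 20 °C, 230-360 nm, 3 scans averaged.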

[4] = Binding affinity to 5' and 3'-terminal G-tetrads of synthetic MYC22 G14T/G23T double mutant G-quadruplex DNA in presence of 70 mM KCl solution by NMR spectroscopic analysis
Method in brief: (§3)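 1H NMR titration at 25 °C, 700 MHz, water-suppressed 1D spectra; DNA 0.2-0.5 mM strand in H2O/D2O 9:1. Myc22 in 25 mM KH2PO4, 70 mM KCl, 0.2 mM EDTA, pH 7.0; c-kit2 T12/T21 in 5 mM KH2PO4, 20 mM KCl, 0.2 mM EDTA, pH 6.8. Ligand in DMSO-d6 added stepwise into the tube; imino proton shifts followed.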

[5] = Effect on synthetic c-KIT2 G-quadruplex DNA topology at 4 mol equiv by circular dichroism spectroscopic analysis
Method in brief: (§4)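 CD spectra at 20 °C, 230-360 nm, 3 scans averaged, baseline subtracted; 10 µM G4 or 15 µM duplex in potassium- or lithium-phosphate pH 7.0 buffers with 100 mM KCl (c-kit2, c-myc: 5 mM potassium phosphate, 20 mM KCl); ligand 4 molar equiv added to folded DNA from 6 mM DMSO stock.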

U2OS [6] = experiment: Cytotoxicity against human U2OS cells assessed as cell death after 24 hrs by microscopic analysis; assay type: cell-based
[7] = Cytotoxicity against human HCT116 cells assessed as cell killing after 24 hrs by MTT assay; assay type: functional, cell-based; settings: HCT-116, 24 h
Method in brief: (§5)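 U2OS and HCT116 in DMEM with 10% FBS, 1% L-glutamine, seeded at 40000 cells/ml; 24 h later exposed for 1 h or 24 h, then drug-free medium 1-2 days. MTT 1 h at 37 °C, DMSO solubilisation, absorbance 595 nm. IC50 by linear regression; two independent experiments in triplicate, mean ± SE.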

[8] = Induction of parallel G-quadruplex formation in synthetic unfolded c-KIT1 DNA assessed as increase in molar ellipticity after 10 mins by in absence of metal cation circular dichroism titration method; method in brief: as §2
[9] = Binding affinity to synthetic c-MYC G-quadruplex DNA assessed as increase in thermal stability at 1:1 to 2:1 ligand:DNA ratio in presence of 20 mM KCl buffer by circular dichroism spectroscopic analysis; method in brief: as §1
U2OS [10] = experiment: Stabilization of nuclear G-quadruplex DNA in human U2OS cells at 0.2 to 1 uM after 24 hrs by DAPI staining based immunofluorescence assay; assay type: cell-based
Method in brief: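 U2OS seeded at 100000 cells/ml, treated 24 h after seeding for 24 h; fixed methanol:acetic acid 3:1, 0.1% Triton X-100, 2% milk block. Stained with in-house His-purified BG4, anti-FLAG, Alexa 488 anti-rabbit; nuclei DAPI. Per-cell signal as corrected total cell fluorescence; Student's t test.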

[11] = Binding affinity to 5'-FAM/3'-TAMRA labeled c-KIT2 G-quadruplex DNA (unknown origin) assessed as change in melting temperature at 4:1 ligand:DNA ratio in presence of 20 mM KCl buffer by FRET assay
Method in brief: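 FRET melting of FAM/TAMRA-labelled G4 oligos (400 nM, annealed 85 °C 10 min) with ligand at 4 equiv, same buffers as CD (20 mM KCl for c-kit2 and c-myc; 100 mM KCl for telomeric parallel form, annealed at high concentration). Excitation 450-495 nm, emission 515-545 nm, read every 0.5 °C over 30-100 °C; ΔTm by curve fit; duplicate runs averaged.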

[12] = Effect on synthetic telomere 26 G-quadruplex DNA topology at 4 mol equiv by circular dichroism spectroscopic analysis; method in brief: as §4
[13] = Binding affinity to synthetic c-MYC G-quadruplex DNA assessed as change in melting temperature at 4 mol equiv in presence of 20 mM KCl buffer by circular dichroism spectroscopic analysis
[14] = Cytotoxicity against human HCT116 cells assessed as cell killing after 1 hr by MTT assay; assay type: functional, cell-based; settings: HCT-116, 1 h; method in brief: as §5
[15] = Induction of parallel G-quadruplex formation in synthetic unfolded c-KIT2 DNA assessed as increase in molar ellipticity after 10 mins in absence of metal cation by circular dichroism titration method; method in brief: as §2
[16] = Binding affinity to 5' and 3'-terminal G-tetrads of synthetic c-KIT2 G12T/G21T double mutant parallel G-quadruplex DNA in presence of 20 mM KCl solution by NMR spectroscopic analysis; method in brief: as §3
[17] = Binding affinity to synthetic telomere 26 G-quadruplex DNA assessed as change in melting temperature at 4 mol equiv in presence of 100 mM KCl buffer by circular dichroism spectroscopic analysis
Method in brief: (§6)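 CD melting, 20-100 °C at 1 °C/min, signal at 264 (parallel), 290 (antiparallel) or 280 nm (duplex). G4 DNA 10 µM or duplex 15 µM, folded by heating at 90 °C 5 min and slow cooling, in 10 mM potassium phosphate (c-kit1, Tel23, Tel26) or lithium phosphate (Tel23-p, ds12) pH 7.0 with 100 mM KCl. Ligand 4 equiv; Tm by curve fit, ΔTm vs DNA alone; duplicate average.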

[18] = Binding affinity to synthetic telomere 23 G-quadruplex DNA assessed as change in melting temperature at 4 mol equiv in presence of 100 mM KCl buffer by circular dichroism spectroscopic analysis; method in brief: as §6
[19] = Binding affinity to synthetic self-complementary DNA 12-mer duplex assessed as change in melting temperature at 4 mol equiv in presence of 100 mM KCl buffer by circular dichroism spectroscopic analysis; method in brief: as §6
[20] = Effect on synthetic c-MYC G-quadruplex DNA topology at 4 mol equiv by circular dichroism spectroscopic analysis; method in brief: as §4

Br.O=Cc1c(-c2ccccc2)nc2n1ccc1nc(-c3ccccc3)c(/C=N/NC3=NCCN3)n12
Activity [1]: inactive | Activity [2]: Dose-dependent effect | Activity (Homo sapiens): Active | Activity [3]: inactive | Activity [4]: Active | Activity [5]: inactive | Activity (U2OS [6]): Non-toxic | IC50 [7]: 407 nM | Activity [8]: inactive | Activity [9]: Active | Activity (U2OS [10]): Active | ΔTm [11]: 15 °C | Activity [12]: inactive | ΔTm [13]: > 20 °C | IC50 [14]: 4.18 µM | Activity [15]: inactive | Activity [16]: Active | ΔTm [17]: -3 °C | ΔTm [18]: -2.4 °C | ΔTm [19]: -0.8 °C | Activity [20]: inactive
